Active and inactive are the calls of the source. The rule behind the calls is not given here.
Key:
Type in all cases: functional, organism-based
Candida albicans = test: Antifungal activity against Candida albicans by broth macrodilution method
In short: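 Broth macrodilution following NCCLS document M27-P guidelines for antifungal susceptibility testing of yeast.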

Escherichia coli = test: Antibacterial activity against Escherichia coli by broth macrodilution method
In short: (§1)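 Broth macrodilution as in the antifungal test (NCCLS M27-P guideline). The medium was changed to Luria-Bertani (10 g/L Bactotryptone, 5 g/L Bactoyeast, 10 g/L NaCl, pH 7.5), and incubation was at 37 °C for 24 h.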

Staphylococcus aureus [1] = test: Antibacterial activity against Staphylococcus aureus by broth macrodilution method; in short: as §1
Staphylococcus aureus [2] = test: Antibacterial activity against Staphylococcus aureus at 100 ug/mL by broth macrodilution method

SMILES	Activity (Candida albicans)	Activity (Escherichia coli)	Activity (Staphylococcus aureus [1])	Activity (Staphylococcus aureus [2])
C[C@H](CCCc1ccoc1)CC(=O)C[C@@H](C)CCCc1ccoc1	inactive	inactive	inactive	–
COC(=O)/C(=C\CC/C(C)=C/CC/C(C)=C/CCc1ccoc1)CC/C=C(\C)C(=O)O	inactive	inactive	inactive	–
C/C(=C\CCc1ccoc1)CC/C=C(\C)CCCc1ccoc1	inactive	inactive	inactive	–
C/C(=C\CCc1ccoc1)C[C@H](O)C[C@@H](C)CCCc1ccoc1	inactive	inactive	inactive	–
C/C(=C\CCc1ccoc1)CC/C=C(\C)CCCC1=CC(=O)OC1	inactive	inactive	inactive	–
COC(=O)/C(C)=C/CC/C(=C/CC/C(C)=C/CC/C(C)=C/CCc1ccoc1)C(=O)O	inactive	inactive	–	Active
C/C(=C\CCc1ccoc1)CC(=O)C[C@@H](C)CCCc1ccoc1	inactive	inactive	inactive	–
